Converted amounts (≈) assume the structure as drawn. The source made the active and inactive calls. A value given as a limit tells only on which side of the number the result lay.

The results in this text go back to ChEMBL document CHEMBL1145538, “In vitro inhibition of Streptococcus mutans biofilm formation on hydroxyapatite by subinhibitory concentrations of anthraquinones” (2007).

In experiment [1] the test system is Streptococcus mutans. Nature of the experiment: Effect on Streptococcus mutans LMG 14558 assessed as inhibition of biofilm formation in modified Robbin's device at 1200 ug/ml relative to BHIS control. Format: functional. Put shortly: (§1)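 S. mutans LMG 14558T grown at 37°C as biofilms on hydroxyapatite disks in modified Robbins' devices, in BHI plus 1% sucrose (BHIS) containing compound at the stated concentration. Biomass per disk is estimated by SYTO9 fluorescent staining and given as % of BHIS-only controls (avg ± SD). Significance by one-tailed independent-sample t test; P > 0.01 is not significant.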

For experiment [2], the system named is Streptococcus mutans. Nature of the experiment: Effect on Streptococcus mutans LMG 14558 assessed as inhibition of biofilm formation in modified Robbin's device at 0.1 ug/ml relative to BHIS control relative to BHIS control. The format is functional. The gist of the method:
as §1

In experiment [3] the test system is Streptococcus mutans. Kind of experiment: Activity against planktonic Streptococcus mutans LMG 14558. The format is functional. Put shortly:
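S. mutans LMG 14558T, routinely grown in BHI broth at 37°C, was tested against planktonic cells by broth microdilution in 96-well microtiter plates to give the MIC in μg/ml. The modified microdilution was also run with and without 1.5 mM glutathione, 0.025% (wt/vol) cysteine or 10 mM mannitol as ROS scavengers, including in chemically defined M1 medium.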

Experiment [4] concerns Streptococcus mutans. Nature of the experiment: Effect on Streptococcus mutans LMG 14558 assessed as inhibition of biofilm formation in modified Robbin's device at 5 ug/ml relative to BHIS control. The format is functional. The gist of the method: as §1
Experiment [5] has as its system Streptococcus mutans. Nature of the experiment: Effect on Streptococcus mutans LMG 14558 assessed as inhibition of biofilm formation in modified Robbin's device at 1333 ug/ml relative to BHIS control. The format is functional. The gist of the method: as §1
For experiment [6], the system named is Streptococcus mutans. Nature of the experiment: Decrease in membrane fluidity of Streptococcus mutans LMG 14558 using pyrene in BHI medium at 5 ug/ml relative to BHI control. Also on record: scale not given: the % may be the effect or the level left. The format is functional. The gist of the method:
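Relative membrane fluidity (lateral diffusion) of S. mutans LMG 14558T grown in BHI with or without 5 μg/ml compound, read as pyrene intermolecular excimer-to-monomer fluorescence intensity ratio at constant temperature. Relative fluidity F = (Ie/Im treated)/(Ie/Im untreated) × Fr, with untreated BHI-grown cells set to Fr = 1.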

Experiment [7] relates to Streptococcus mutans. Nature of the experiment: Effect on Streptococcus mutans LMG 14558 assessed as inhibition of biofilm formation in modified Robbin's device at 1 ug/ml relative to BHIS control. The format is functional. The gist of the method:
as §1

For experiment [8], the system named is Streptococcus mutans. Nature of the experiment: Susceptibility of Streptococcus mutans LMG 14558 in BHIS medium assessed as increase in biofilm formation at 5 ug/ml in presence of 0.025% cysteine. Format: functional, organism-based.
Experiment [9] relates to Streptococcus mutans. Nature of the experiment: Effect on Streptococcus mutans LMG 14558 assessed as inhibition of biofilm formation in modified Robbin's device at 2 ug/ml relative to BHIS control. The format is functional. Put shortly: as §1
Experiment [10] relates to Streptococcus mutans. Nature of the experiment: Effect on Streptococcus mutans LMG 14558 assessed as inhibition of biofilm formation in modified Robbin's device at 0.5 ug/ml relative to BHIS control. Format: functional. Put shortly: as §1
The subject of experiment [11] is Streptococcus mutans. Nature of the experiment: Effect on Streptococcus mutans LMG 14558 assessed as inhibition of biofilm formation in modified Robbin's device at 50 ug/ml relative to BHIS control. The format is functional. The gist of the method:
as §1

Consider `N=C(NCCCCCCNC(=N)NC(=N)Nc1ccc(Cl)cc1)NC(=N)Nc1ccc(Cl)cc1` [CHLORHEXIDINE], for which, in the experiment on Streptococcus mutans [1], the inhibition (commonly the change of the read-out against control, counted positive when it falls) at 1200 µg/mL is 34.5%. Moreover, the inhibition at 0.1 µg/mL in the experiment on Streptococcus mutans [2] worked out at 104%. For the same molecule, in the experiment with Streptococcus mutans [3], inhibition of growth (MIC) required 2 µg/mL (≈ 3.96 µM).

For `O=C1c2ccccc2C(=O)c2c(O)ccc(O)c21` [QUINIZARIN], the inhibition at 5 µg/mL in the experiment with Streptococcus mutans [4] worked out at 80%. In addition, the lowest concentration to inhibit growth with Streptococcus mutans [3] (MIC) was 250 µg/mL (≈ 1040 µM).

Take `O=C1c2cccc(O)c2C(=O)c2c(O)cccc21` [DANTHRON]: the inhibition at 5 µg/mL in the experiment with Streptococcus mutans [4] amounted to 91.3%. In the experiment on Streptococcus mutans [3], the minimum inhibitory concentration (MIC) (usually the smallest concentration in the dilution series that meets the test's criterion for growth inhibition) was 250 µg/mL (≈ 1040 µM).

As to `Cc1c(C(=O)O)c(O)cc2c1C(=O)c1c(O)c([C@@H]3O[C@H](CO)[C@@H](O)[C@H](O)[C@H]3O)c(O)c(O)c1C2=O` [CARMINIC ACID], in the experiment on Streptococcus mutans [4], the inhibition at 5 µg/mL stood at 66.5%. The molecule also showed an MIC against Streptococcus mutans [3] of more than 250 µg/mL.

In the case of `Oc1cc(Cl)ccc1Oc1ccc(Cl)cc1Cl` [TRICLOSAN], the inhibition at 5 µg/mL with Streptococcus mutans [4] amounted to 78.1%. In the experiment with Streptococcus mutans [5], the inhibition at 1333 µg/mL was 10.9%. Further, the minimum inhibitory concentration (MIC) against Streptococcus mutans [3] is 16 µg/mL (≈ 55.3 µM).

With `Cc1cc(O)c2c(c1)C(=O)c1cccc(O)c1C2=O` [CHRYSOPHANOL], in the experiment with Streptococcus mutans [4], the inhibition at 5 µg/mL is 75%. For the same molecule, the MIC against Streptococcus mutans [3] came to 250 µg/mL (≈ 983 µM).

As to `Cc1cc(O)c2c(c1)C(=O)c1cc(O)cc(O)c1C2=O` [EMODIN], the inhibition at 5 µg/mL with Streptococcus mutans [4] is 10.9%. Moreover, the Activity in the experiment on Streptococcus mutans [6] was determined as 21.2%. Also, in the experiment with Streptococcus mutans [7], the inhibition at 1 µg/mL stood at 79%. For the same molecule, in the experiment with Streptococcus mutans [8], the result was inactive. In addition, the inhibition at 2 µg/mL with Streptococcus mutans [9] amounted to 52.1%. Further, the inhibition at 0.1 µg/mL in the experiment on Streptococcus mutans [2] came to 101%. In addition, the inhibition at 0.5 µg/mL in the experiment with Streptococcus mutans [10] was 85.7%. In the experiment on Streptococcus mutans [3], this molecule yielded an MIC of more than 250 µg/mL.

Take `O=C1c2ccc(O)cc2C(=O)c2ccc(O)cc21` [ANTHRAFLAVICACID]: in the experiment on Streptococcus mutans [4], the inhibition at 5 µg/mL was found to be 98.2%. In the experiment on Streptococcus mutans [3], this molecule showed an MIC of 250 µg/mL (≈ 1040 µM).

Turning to `O=C1c2cccc(O)c2C(=O)c2c(O)cc(CO)cc21` [ALOE-EMODIN], the MIC against Streptococcus mutans [3] is more than 250 µg/mL. Also, in the experiment with Streptococcus mutans [11], the inhibition at 50 µg/mL was found to be 99.2%.

On to `O=C(O)c1cc(O)c2c(c1)C(=O)c1cccc(O)c1C2=O` [RHEIN], for which the inhibition at 5 µg/mL with Streptococcus mutans [4] came out at 75.2%. Moreover, the minimal inhibitory concentration (MIC) in the experiment on Streptococcus mutans [3] was determined as 10 µg/mL (≈ 35.2 µM).

For the molecule `O=C(O)c1cc(O)c2c(c1)C(C1c3cccc(O)c3C(=O)c3c(O)cc(C(=O)O)cc31)c1cccc(O)c1C2=O` (stereo not given) [SENNIDIN A], in the experiment on Streptococcus mutans [4], the inhibition at 5 µg/mL is 83.7%. The molecule also gave an MIC in the experiment with Streptococcus mutans [3] of more than 250 µg/mL.

For the molecule `COc1cc(O)c2c(c1)C(=O)c1cc(C)cc(O)c1C2=O` [PHYSCION], the inhibition at 5 µg/mL in the experiment with Streptococcus mutans [4] is 120%. The MIC against Streptococcus mutans [3] is more than 250 µg/mL.

As for `Cc1cc(O)c2c(=O)c3c(O)cc(O)c4c5c(O)cc(O)c6c(=O)c7c(O)cc(C)c8c1c2c(c34)c(c78)c65` [HYPERICIN], the inhibition at 5 µg/mL in the experiment with Streptococcus mutans [4] was 47.8%. The molecule further displayed an Activity with Streptococcus mutans [6] of 35.6%. Besides, the MIC in the experiment on Streptococcus mutans [3] was found to be 250 µg/mL (≈ 496 µM).
